Consider ten compounds from ChEMBL document CHEMBL4270533, “Lipidated α/α-AA heterogeneous peptides as antimicrobial agents” (Eur J Med Chem, 2018).

Converted amounts (≈) assume the structure as drawn. A value given as a limit tells only on which side of the number the result lay.

Data set [1] has as its system Staphylococcus epidermidis. As to the kind of experiment: Antimicrobial activity against methicillin-resistant Staphylococcus epidermidis RP62A after 18 hrs. It counts as functional. The essentials:
(§1)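 Broth microdilution. A colony was grown overnight in trypticase soy broth at 37 °C with shaking, then regrown to mid-log phase. 10^6 CFU/mL inoculum was mixed 1:1 with peptide dilutions (100 to 0.5 μg/mL) and incubated 18 h at 37°C. Read at OD600; MIC is the lowest concentration inhibiting growth. Three experiments, each in duplicate.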

For data set [2], the system named is Klebsiella pneumoniae. Nature of the data set: Antimicrobial activity against Klebsiella pneumoniae ATCC 13383 after 18 hrs. It counts as functional. The note with it: ATCC 13383, 18 h. The procedure, abridged:
(§2)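 Broth microdilution. Bacteria grown overnight in trypticase soy broth at 37 °C with shaking, then regrown to mid-log phase. 10^6 CFU/mL mixed 1:1 with peptide (100 to 0.5 μg/mL) and incubated 18 h at 37 °C. MIC taken as the lowest concentration inhibiting growth by OD600. Untreated bacteria served as control. Three experiments, each in duplicate.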

In data set [3] the test system is Escherichia coli. As to the kind of experiment: Antimicrobial activity against Escherichia coli JM109 after 18 hrs. It counts as functional. The note with it: JM109, 18 h. The procedure, abridged: as §2
For data set [4], the system named is Staphylococcus aureus. As to the kind of experiment: Antimicrobial activity against methicillin-resistant Staphylococcus aureus ATCC 33591 after 18 hrs. Format: functional. To be noted: ATCC 33591, 18 h. The essentials:
as §1

Data set [5] concerns Enterococcus faecalis. As to the kind of experiment: Antimicrobial activity against vancomycin-resistant Enterococcus faecalis ATCC 700802 after 18 hrs. It counts as functional. The note with it: ATCC 700802, 18 h. The essentials: as §1
The nature of data set [6]: Hemolytic activity in human RBC after 1 hr. It counts as ADME, cell-based, Erythrocyte. The note with it: red blood cells (erythrocytes). The essentials:
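Fresh human erythrocytes, PBS-washed (1000g, 10 min), as a 5% v/v suspension mixed 1:1 with two-fold compound dilutions. Incubated 1 h at 37 °C, then centrifuged. Supernatant hemoglobin read at 540 nm. PBS served as 0% lysis and 0.1% Triton X-100 as 100% lysis; % hemolysis computed relative to these.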

Data set [7] is described as follows: Selectivity ratio of HC50 for hemolytic activity in human RBC to MIC for methicillin-resistant Staphylococcus aureus ATCC 33591. It counts as toxicity. To be noted: red blood cells (erythrocytes).
Data set [8] relates to Escherichia coli. Nature of the data set: Bactericidal activity against Escherichia coli assessed as time required for bacterial kill at 12.5 ug/ml by time kill assay. Format: functional.
Data set [9] has as its system Escherichia coli. Nature of the data set: Bactericidal activity against Escherichia coli assessed as time required for bacterial kill at 25 to 50 ug/ml by time kill assay. It counts as functional.

Regarding `CCCCCCCCCCCCCCCC(=O)NCCN(C(=O)CCc1ccccc1)[C@@H](CCCCN)C(N)=O`, the MIC (in general, the lowest concentration that inhibits growth of the organism) was more than 25 µg/mL in data set [1]; more than 25 µg/mL in data set [2]; more than 25 µg/mL in data set [3]; 25 µg/mL (≈ 44.7 µM) in data set [4]; more than 25 µg/mL in data set [5].
For `CCCCCCCCCCCCCCCC(=O)N[C@@H](CCCCN)C(=O)NCCN(C(=O)CCc1ccccc1)[C@@H](CCCCN)C(=O)NCCN(C(=O)CCc1ccccc1)[C@@H](CCCCN)C(N)=O`, the minimal inhibitory concentration (MIC) in data set [1] is more than 25 µg/mL; in data set [2], more than 25 µg/mL; in [3], 1.5 to 3 µg/mL (≈ 1.51 to 3.03 µM); in [4] it was less than 3 µg/mL; in data set [5], more than 25 µg/mL. Further, the HC50 (usually the concentration that lyses half of the red blood cells) at 1 h in data set [6] worked out at 31.2 µg/mL. Also, in [7], the selectivity ratio turned out to be 10.4.
For `CCCCCCCCCCCCCCCC(=O)N[C@@H](CCCCN)C(=O)NCCN(C(=O)CCc1ccccc1)[C@@H](CCCCN)C(N)=O`, the MIC in [1] lay within 3 to 6 µg/mL (≈ 4.37 to 8.73 µM); in [2], 6 to 12 µg/mL (≈ 8.73 to 17.5 µM); in data set [3] it was 1.5 to 3 µg/mL (≈ 2.18 to 4.37 µM); in [4], 1.5 to 3 µg/mL (≈ 2.18 to 4.37 µM); in data set [5] it was 6 to 12 µg/mL (≈ 8.73 to 17.5 µM). In addition, the HC50 at 1 h in [6] was 31.2 µg/mL. In [7], the selectivity ratio was determined as 10.4.
With `CCCCCCCC(=O)N[C@@H](CCCCN)C(=O)NCCN(C(=O)CCc1ccccc1)[C@@H](CCCCN)C(N)=O`, the MIC in data set [1], in [2], in data set [3], in data set [4] and in [5] was more than 25 µg/mL each time.
Regarding `CCCCCCCCCCCC(=O)N[C@@H](CCCCN)C(=O)NCCN(C(=O)CCc1ccccc1)[C@@H](CCCCN)C(N)=O`, the minimum inhibitory concentration (MIC) in [1], in data set [2], in data set [3], in data set [4] and in data set [5] was more than 25 µg/mL in each case.
As to `CCCCCCCCCC(=O)N[C@@H](CCCCN)C(=O)NCCN(C(=O)CCc1ccccc1)[C@@H](CCCCN)C(N)=O`, the MIC in data set [1], in [2], in data set [3], in data set [4] and in data set [5] was more than 25 µg/mL in each case.
As for `CCCCCCCCCCCCCC(=O)N[C@@H](CCCCN)C(=O)NCCN(C(=O)CCc1ccccc1)[C@@H](CCCCN)C(N)=O`, the MIC in data set [1] is more than 25 µg/mL; in [2], more than 25 µg/mL; in data set [3], 6 to 12 µg/mL (≈ 9.11 to 18.2 µM); in data set [4] it was 12 to 25 µg/mL (≈ 18.2 to 37.9 µM); in data set [5] it was more than 25 µg/mL.
With `CCCCCCCCCCCCCCCC(=O)N[C@@H](CCCCN)C(=O)NCCN(C(=O)CCCN)[C@@H](Cc1ccccc1)C(N)=O`, the results for the Time in data set [8] and in data set [9] were 120 min and 60 min, respectively. The MIC in data set [2] and in data set [3] was 3 µg/mL (≈ 4.55 µM) in each case. Further, the HC50 at 1 h in data set [6] was determined as 125 µg/mL.
In the case of `CCCCCC(=O)N[C@@H](CCCCN)C(=O)NCCN(C(=O)CCc1ccccc1)[C@@H](CCCCN)C(N)=O`, the minimal inhibitory concentration (MIC) in data set [1], in data set [2], in data set [3], in [4] and in data set [5] was more than 25 µg/mL throughout.
Consider `CCCCCCCCCCCCCCCC(=O)N[C@@H](CCCCN)C(=O)NCCN(C(=O)CCc1ccccc1)[C@@H](CCCCN)C(=O)NCCN(C(=O)CCc1ccccc1)[C@@H](CCCCN)C(=O)NCCN(C(=O)CCc1ccccc1)[C@@H](CCCCN)C(N)=O`, for which the MIC is 3 to 6 µg/mL (≈ 2.32 to 4.64 µM) in data set [1]; more than 25 µg/mL in data set [2]; 1.5 to 3 µg/mL (≈ 1.16 to 2.32 µM) in [3]; 1.5 to 3 µg/mL (≈ 1.16 to 2.32 µM) in data set [4]; 6 to 12 µg/mL (≈ 4.64 to 9.27 µM) in [5]. This compound also displayed an HC50 at 1 h in [6] of 250 µg/mL. In [7], the selectivity ratio was 83.
